# According to ChEMBL document CHEMBL4396879, “Conjugation of Short Peptides to Dibenzodiazepinone-Type Muscarinic Acetylcholine Receptor Ligands Determines M2R Selectivity” (J Med Chem, 2019):
# Legend:
# [1] = target: T1, Muscarinic acetylcholine receptor M2 (Homo sapiens, UniProt P08172); assay: Displacement of [3H]-NMS from human muscarinic M2 receptor expressed in CHO-K9 cells after 3 hrs by microbeta2 scintillation counting method; format: cell-based
# T1 sequence (P08172 whole entry): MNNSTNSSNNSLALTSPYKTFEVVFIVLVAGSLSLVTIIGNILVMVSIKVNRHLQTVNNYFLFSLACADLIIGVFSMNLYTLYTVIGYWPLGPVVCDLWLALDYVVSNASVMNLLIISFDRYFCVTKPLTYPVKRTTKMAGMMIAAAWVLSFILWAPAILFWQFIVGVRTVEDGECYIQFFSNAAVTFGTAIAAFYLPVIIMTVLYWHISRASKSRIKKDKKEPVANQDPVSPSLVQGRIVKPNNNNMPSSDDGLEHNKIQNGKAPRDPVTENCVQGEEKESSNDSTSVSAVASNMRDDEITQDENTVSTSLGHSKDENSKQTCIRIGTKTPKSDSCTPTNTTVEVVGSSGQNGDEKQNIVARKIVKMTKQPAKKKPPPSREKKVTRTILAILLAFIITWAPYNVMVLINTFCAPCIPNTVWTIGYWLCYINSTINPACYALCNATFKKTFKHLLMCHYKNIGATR
# Method in brief: (§1)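 [3H]NMS competition binding on intact CHO-hMxR cells in L15 medium with 1% BSA, 3 h at 22 ± 1 °C with gentle shaking. [3H]NMS was 0.2 nM (M1, M2, M3), 0.1 nM (M4) or 0.3 nM (M5). […] Cells were lysed in urea/acetic acid/Triton and counted by liquid scintillation. Ki from Cheng-Prusoff. Triplicates, ≥3 experiments.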
# [2] = target: Muscarinic acetylcholine receptor M3 (Homo sapiens, UniProt P20309); assay: Displacement of [3H]-NMS from human muscarinic M3 receptor expressed in CHO-K9 cells after 3 hrs by microbeta2 scintillation counting method; format: cell-based; method in brief: as §1
# Chain of Muscarinic acetylcholine receptor M3 (P20309 whole entry): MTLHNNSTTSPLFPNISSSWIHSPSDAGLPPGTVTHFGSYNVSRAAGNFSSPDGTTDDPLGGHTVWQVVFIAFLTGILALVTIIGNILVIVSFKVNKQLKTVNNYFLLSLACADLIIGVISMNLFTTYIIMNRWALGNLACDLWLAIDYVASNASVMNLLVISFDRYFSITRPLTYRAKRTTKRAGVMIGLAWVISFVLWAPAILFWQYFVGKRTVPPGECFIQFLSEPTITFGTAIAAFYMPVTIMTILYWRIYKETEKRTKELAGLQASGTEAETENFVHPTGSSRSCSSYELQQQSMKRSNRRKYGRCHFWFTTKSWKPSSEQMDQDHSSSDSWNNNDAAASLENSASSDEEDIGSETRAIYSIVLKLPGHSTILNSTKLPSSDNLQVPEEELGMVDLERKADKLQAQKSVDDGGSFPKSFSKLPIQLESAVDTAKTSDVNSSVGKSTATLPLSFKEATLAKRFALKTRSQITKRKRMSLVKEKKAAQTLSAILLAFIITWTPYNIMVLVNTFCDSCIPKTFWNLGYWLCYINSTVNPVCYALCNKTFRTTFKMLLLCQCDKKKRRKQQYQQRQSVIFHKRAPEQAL
# [3] = target: T2, Muscarinic acetylcholine receptor M5 (Homo sapiens, UniProt P08912); assay: Displacement of [3H]-NMS from human muscarinic M5 receptor expressed in CHO-K9 cells after 3 hrs by microbeta2 scintillation counting method; format: cell-based; method in brief: as §1
# T2 sequence (P08912 whole entry): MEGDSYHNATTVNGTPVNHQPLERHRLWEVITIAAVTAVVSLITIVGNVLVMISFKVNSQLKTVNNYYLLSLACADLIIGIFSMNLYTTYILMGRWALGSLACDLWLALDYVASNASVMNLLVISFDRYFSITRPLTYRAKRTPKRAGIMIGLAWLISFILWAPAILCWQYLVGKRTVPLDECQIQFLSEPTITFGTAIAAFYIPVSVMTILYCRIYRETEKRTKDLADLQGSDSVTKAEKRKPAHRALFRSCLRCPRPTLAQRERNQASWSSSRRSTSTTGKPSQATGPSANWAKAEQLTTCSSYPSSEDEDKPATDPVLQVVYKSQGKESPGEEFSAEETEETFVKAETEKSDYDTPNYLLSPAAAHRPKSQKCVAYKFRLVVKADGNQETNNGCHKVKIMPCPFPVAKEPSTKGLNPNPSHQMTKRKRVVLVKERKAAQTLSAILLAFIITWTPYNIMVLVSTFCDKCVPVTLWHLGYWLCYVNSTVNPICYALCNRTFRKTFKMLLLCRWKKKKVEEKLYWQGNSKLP
# [4] = target: Muscarinic acetylcholine receptors; M2 & M3 (Homo sapiens) (UniProt P20309+P08172); assay: Selectivity ratio of Ki for human muscarinic M3 receptor expressed in CHO-K9 cells to Ki for human muscarinic M2 receptor expressed in CHO-K9 cells; format: cell-based
# Method in brief: (§2)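 Ratio of mean Ki values. Each Ki came from an individual [3H]NMS competition experiment at the given CHO-hMxR subtype, converting IC50 to Ki by Cheng-Prusoff before averaging.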
# [5] = target: Muscarinic acetylcholine receptor M2 and M5 (Homo sapiens) (UniProt P08172+P08912); assay: Selectivity ratio of Ki for human muscarinic M5 receptor expressed in CHO-K9 cells to Ki for human muscarinic M2 receptor expressed in CHO-K9 cells; format: cell-based; method in brief: as §2
# [6] = target: T3, Muscarinic acetylcholine receptor M2 (Homo sapiens) (UniProt P08172); assay: (§3) Antagonist activity at human muscarinic M2 receptor expressed in HEK293 cells co-expressing HA-Galphaq/i5 assessed as inhibition of carbachol-induced IP1 accumulation pre-incubated for 30 mins followed by carbachol addition and measured after 1 hr by HTRF assay; format: functional, cell-based
# T3 sequence (whole entry): T1 sequence (P08172 whole entry)
# Method in brief: (§4)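 HEK-293 cells transiently cotransfected (receptor plus HA-tagged Gαqi5), detached after 1 day and seeded at 10,000 cells/well for 24 h at 37 °C. Duplicates.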
# [7] = target: T1, Muscarinic acetylcholine receptor M2; assay: as §3; format: functional, cell-based; method in brief: as §4
SMILES,Ki [1] [nM],Ki [2] [µM],Ki [3] [nM],Ratio Ki [4],Ratio Ki [5],inhibition [6],IC50 [7] [nM]
CC(=O)N[C@@H](CCCCN)C(=O)N[C@@H](CCCNC(=N)N)C(=O)NCCCCC1CCN(CC(=O)N2c3ccccc3NC(=O)c3ccccc32)CC1,1.07,6.76,427,6500,400,Dose-dependent effect,93.3
CC(=O)N[C@@H](CCCCN)C(=O)N[C@@H](C)C(=O)N[C@@H](CCCNC(=N)N)C(=O)NCCN1CCN(CCCCC2CCN(CC(=O)N3c4ccccc4NC(=O)c4ccccc43)CC2)CC1,0.0631,0.11,295,1800,4900,Dose-dependent effect,10.5
